{"source": "ChEMBL document CHEMBL2176995", "about": "“An oral sphingosine 1-phosphate receptor 1 (S1P(1)) antagonist prodrug with efficacy in vivo: discovery, synthesis, and evaluation” (J Med Chem, 2012)", "key": {"Rattus norvegicus [1]": {"tested_on": "Rattus norvegicus", "experiment": "Induction of capillary leakage in Lewis rat Evans blue dye lung leakage model assessed as thorax fluid level at 30 mg/kg, po bid measured after 24 hrs relative to untreated control", "type": "organism-based", "set-up": "dose 30 mg/kg, route oral", "details": "in vivo", "method_in_brief": "(§1)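 Male Lewis rats were gavaged twice daily with vehicle or 30 mg/kg in 30% PEG200/buffer. Evans blue dye (20 mg/2 mL NaCl/kg iv) was given under anesthesia at 5, 23 or 95 h. One hour later the rats were bled, lungs were perfused with saline, dried at 60 °C for 24 h, weighed, and dye was extracted in formamide (24 h, 37 °C). Thoracic fluid volume was also recorded.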"}, "Rattus norvegicus [2]": {"tested_on": "Rattus norvegicus", "experiment": "Toxicity in stringent Dark Agouti to Lewis rat heterotopic vascular heart allotransplantation model assessed as compound tolerance at 30 mg/kg, po bid coadministered with 10 mg/kg, bid sotrastaurin", "type": "organism-based", "details": "in vivo", "method_in_brief": "(§2)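 DA donor hearts were grafted into Lewis recipients. Treatment started 3 days before transplantation: prodrug 30 mg/kg po b.i.d. (PEG200/water, pH 5) alone or with sotrastaurin 10 mg/kg po b.i.d. or everolimus 0.3 mg/kg po q.d. Grafts were followed to rejection or up to 50 days. Allografts were formalin-fixed, cut at 3 μm, stained with H&E and trichrome, and scored for rejection. Lymphocytes were counted weekly before dosing, and body weight was monitored.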"}, "Rattus norvegicus [3]": {"tested_on": "Rattus norvegicus", "experiment": "Reduction in peripheral blood lymphocytes in stringent Dark Agouti to Lewis rat heterotopic vascular heart allotransplantation model at 30 mg/kg, po bid coadministered with 0.3 mg/kg, qd everolimus measured post 50 days post transplant relative to untreated control", "type": "functional", "set-up": "scale not given: the % may be the effect or the level left", "method_in_brief": "as §2"}, "[4]": {"experiment": "Stability in pH 10 buffer assessed as compound remaining measured after 17 hrs by UPLC", "type": "physicochemical", "details": "pH 10, 17 h", "method_in_brief": "(§3)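 The ester was incubated in buffer at pH 7.4 or pH 10. Remaining ester and the hydrolysed carboxylic acid were followed over time by UPLC, at time points out to 82 h.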"}, "Rattus norvegicus [5]": {"tested_on": "Rattus norvegicus", "experiment": "Toxicity in stringent Dark Agouti to Lewis rat heterotopic vascular heart allotransplantation model assessed as change in body weight at 30 mg/kg, po bid coadministered with 0.3 mg/kg, qd everolimus", "type": "organism-based", "details": "in vivo", "method_in_brief": "as §2"}, "Rattus norvegicus [6]": {"tested_on": "Rattus norvegicus", "experiment": "Reduction in peripheral blood lymphocytes in Lewis rat assessed as remaining circulating lymphocytes level at 30 mg/kg, po, qd for 5 days by automated hematology analyzer", "type": "functional", "method_in_brief": "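Male Lewis rats were dosed daily at 30 mg/kg po for 5 days. Blood lymphocytes were counted on an automated hematology analyzer once a day, before the next dose, and expressed relative to the pretreatment baseline.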"}, "Blood [7]": {"tested_on": "Blood", "experiment": "Cmax in Lewis rat blood assessed as level of (S)-2-{[3'-(4-Chloro-2,5-dimethylphenylsulfonylamino)-3,5-dimethylbiphenyl-4-carbonyl]methylamino}-4-dimethylaminobutyric Acid Hydrochloride at 30 mg/kg, po administered as single dose measured 8 hrs post dose", "details": "in vivo"}, "Rattus norvegicus [8]": {"tested_on": "Rattus norvegicus", "experiment": "Toxicity in stringent Dark Agouti to Lewis rat heterotopic vascular heart allotransplantation model assessed as compound tolerance at 30 mg/kg, po bid coadministered with 0.3 mg/kg, qd everolimus", "type": "organism-based", "details": "in vivo", "method_in_brief": "as §2"}, "[9]": {"experiment": "Drug level in Lewis rat blood at 30 mg/kg, po administered as single dose measured 24 hrs post dose", "details": "read-out: Drug uptake"}, "[10]": {"experiment": "Cmax in Lewis rat blood at 30 mg/kg, po administered as single dose measured 8 hrs post dose"}, "[11]": {"experiment": "Stability in pH 7.4 buffer assessed as compound hydrolysis measured after 2 hrs by UPLC", "type": "physicochemical", "details": "read-out: Drug degradation", "method_in_brief": "as §3"}, "Rattus norvegicus [12]": {"tested_on": "Rattus norvegicus", "experiment": "Reduction in peripheral blood lymphocytes in Lewis rat assessed as remaining circulating lymphocytes level at 30 mg/kg, po administered as single dose measured 24 hrs post dose by automated hematology analyzer", "type": "functional", "method_in_brief": "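Male Lewis rats receive a single oral dose of compound or vehicle, freshly made in 30% PEG200/buffer. Blood (<200 μL) is drawn by sublingual puncture under isoflurane 5% v/v at baseline and later time points. Lymphocytes are counted on an automated hematology analyzer, and each animal's change is expressed as percent of its own pre-treatment baseline.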"}, "[13]": {"experiment": "Stability in pH 7.4 buffer assessed as compound hydrolysis measured after 82 hrs by UPLC", "type": "physicochemical", "details": "pH 7.4, 82 h", "method_in_brief": "as §3"}, "Rattus norvegicus [14]": {"tested_on": "Rattus norvegicus", "experiment": "Toxicity in stringent Dark Agouti to Lewis rat heterotopic vascular heart allotransplantation model assessed as incidence of histopathological changes at 30 mg/kg, po bid coadministered with 0.3 mg/kg, qd everolimus by hematoxylin and eosin staining", "type": "organism-based", "details": "in vivo", "method_in_brief": "as §2"}, "Rattus norvegicus [15]": {"tested_on": "Rattus norvegicus", "experiment": "Toxicity in stringent Dark Agouti to Lewis rat heterotopic vascular heart allotransplantation model assessed as change in body weight at 30 mg/kg, po bid", "type": "organism-based", "set-up": "dose 30 mg/kg, route oral", "details": "in vivo", "method_in_brief": "as §2"}, "Rattus norvegicus [16]": {"tested_on": "Rattus norvegicus", "experiment": "Induction of capillary leakage in Lewis rat Evans blue dye lung leakage model at 30 mg/kg, po bid measured 24 hrs after 6 hrs relative to untreated control", "type": "organism-based", "set-up": "dose 30 mg/kg, route oral", "details": "in vivo", "method_in_brief": "as §1"}, "Rattus norvegicus [17]": {"tested_on": "Rattus norvegicus", "experiment": "Induction of capillary leakage in Lewis rat Evans blue dye lung leakage model at 30 mg/kg, po bid measured 96 hrs after 6 hrs relative to untreated control", "type": "organism-based", "set-up": "dose 30 mg/kg, route oral", "details": "in vivo", "method_in_brief": "as §1"}, "[18]": {"experiment": "Stability in pH 5 buffer by UPLC", "type": "physicochemical"}, "[19]": {"experiment": "Stability in pH 7.4 buffer assessed as compound hydrolysis measured after 18 hrs by UPLC", "type": "physicochemical", "details": "read-out: Drug degradation", "method_in_brief": "as §3"}, "Rattus norvegicus [20]": {"tested_on": "Rattus norvegicus", "experiment": "Induction of capillary leakage in Lewis rat Evans blue dye lung leakage model at 30 mg/kg, po bid measured 6 hrs after 6 hrs relative to untreated control", "type": "organism-based", "set-up": "dose 30 mg/kg, route oral", "details": "in vivo", "method_in_brief": "as §1"}, "Blood [21]": {"tested_on": "Blood", "experiment": "Drug level in Lewis rat blood assessed as level of (S)-2-{[3'-(4-Chloro-2,5-dimethylphenylsulfonylamino)-3,5-dimethylbiphenyl-4-carbonyl]methylamino}-4-dimethylaminobutyric Acid Hydrochloride at 30 mg/kg, po administered as single dose measured 24 hrs post dose", "details": "in vivo"}, "Rattus norvegicus [22]": {"tested_on": "Rattus norvegicus", "experiment": "Increase in allograft survival in stringent Dark Agouti to Lewis rat heterotopic vascular heart allotransplantation model assessed as allograft mean survival time at 30 mg/kg, po bid (reference value: 6 days)", "type": "functional"}, "Rattus norvegicus [23]": {"tested_on": "Rattus norvegicus", "experiment": "Toxicity in stringent Dark Agouti to Lewis rat heterotopic vascular heart allotransplantation model assessed as compound tolerance at 30 mg/kg, po bid", "type": "organism-based", "set-up": "dose 30 mg/kg, route oral", "details": "in vivo", "method_in_brief": "as §2"}, "Rattus norvegicus [24]": {"tested_on": "Rattus norvegicus", "experiment": "Toxicity in stringent Dark Agouti to Lewis rat heterotopic vascular heart allotransplantation model assessed as change in body weight at 30 mg/kg, po bid coadministered with 10 mg/kg, bid sotrastaurin", "type": "organism-based", "details": "in vivo", "method_in_brief": "as §2"}, "Rattus norvegicus [25]": {"tested_on": "Rattus norvegicus", "experiment": "Toxicity in stringent Dark Agouti to Lewis rat heterotopic vascular heart allotransplantation model assessed as incidence of histopathological changes at 30 mg/kg, po bid coadministered with 10 mg/kg, bid sotrastaurin by hematoxylin and eosin staining", "type": "organism-based", "details": "in vivo", "method_in_brief": "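DA hearts grafted into rat recipients. Test agent 30 mg/kg po b.i.d. (in PEG200/water, pH 5 with 0.1 M HCl) plus the PKC inhibitor 10 mg/kg po b.i.d. (in D-glucose/PEG400/water/0.1 M HCl), started 3 days before transplantation. The study ended at rejection or a set end point. Grafts were formalin-fixed and paraffin-embedded, and 3 μm sections were stained with H&E and trichrome. Acute cellular rejection (0–3R), vasculopathy and fibrosis were scored; lungs were also examined.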"}, "Rattus norvegicus [26]": {"tested_on": "Rattus norvegicus", "experiment": "Reduction in peripheral blood lymphocytes in stringent Dark Agouti to Lewis rat heterotopic vascular heart allotransplantation model at 30 mg/kg, po bid coadministered with 10 mg/kg, bid sotrastaurin measured post 50 days post transplant relative to untreated control", "type": "functional", "set-up": "scale not given: the % may be the effect or the level left", "method_in_brief": "as §2"}}}
{"smiles": "COC(=O)[C@H](CCN(C)C)N(C)C(=O)c1c(C)cc(-c2cccc(NS(=O)(=O)c3cc(C)c(Cl)cc3C)c2)cc1C", "values": [{"measurement": "Activity", "setting": "Rattus norvegicus [1]", "result": 2, "unit": "mL"}, {"measurement": "Activity", "setting": "Rattus norvegicus [2]", "result": "Non-toxic"}, {"measurement": "Activity", "setting": "Rattus norvegicus [3]", "result": 9, "unit": "%"}, {"measurement": "Stability", "setting": "[4]", "result": "Unstable"}, {"measurement": "Activity", "setting": "Rattus norvegicus [5]", "result": "Non-toxic"}, {"measurement": "Activity", "setting": "Rattus norvegicus [6]", "result": 20, "unit": "%"}, {"measurement": "Cmax", "setting": "Blood [7]", "result": 29, "unit": "ng/mL"}, {"measurement": "Activity", "setting": "Rattus norvegicus [8]", "result": "Non-toxic"}, {"measurement": "concentration at 24 h", "setting": "[9]", "result": 50, "unit": "ng/mL"}, {"measurement": "Cmax", "setting": "[10]", "result": 364, "unit": "ng/mL"}, {"measurement": "degraded at 2 h", "setting": "[11]", "result": 9, "unit": "%"}, {"measurement": "Activity", "setting": "Rattus norvegicus [12]", "result": 22, "unit": "%"}, {"measurement": "Stability", "setting": "[13]", "result": "Unstable"}, {"measurement": "Activity", "setting": "Rattus norvegicus [14]", "result": "Non-toxic"}, {"measurement": "Activity", "setting": "Rattus norvegicus [15]", "result": "Non-toxic"}, {"measurement": "fold change (FC)", "setting": "Rattus norvegicus [16]", "result": 2.4}, {"measurement": "fold change (FC)", "setting": "Rattus norvegicus [17]", "result": 2.2}, {"measurement": "Stability", "setting": "[18]", "result": "> 53", "unit": "h"}, {"measurement": "degraded at 18 h", "setting": "[19]", "result": 48, "unit": "%"}, {"measurement": "fold change (FC)", "setting": "Rattus norvegicus [20]", "result": 3}, {"measurement": "Drug uptake", "setting": "Blood [21]", "result": 5, "unit": "ng/mL"}, {"measurement": "MST", "setting": "Rattus norvegicus [22]", "result": 8, "unit": "days"}, {"measurement": "Activity", "setting": "Rattus norvegicus [23]", "result": "Non-toxic"}, {"measurement": "Activity", "setting": "Rattus norvegicus [24]", "result": "Non-toxic"}, {"measurement": "Activity", "setting": "Rattus norvegicus [25]", "result": "Non-toxic"}, {"measurement": "Activity", "setting": "Rattus norvegicus [26]", "result": 12, "unit": "%"}]}
